In ChEMBL document CHEMBL4765412, “(±)-trans-2-phenyl-2,3-dihydrobenzofurans as leishmanicidal agents: Synthesis, in vitro evaluation and SAR analysis” (Eur J Med Chem, 2020):

How the values were obtained:
[1] = Selectivity index, ratio of IC50 for cytotoxicity against rat L6 cells to IC50 for antileishmanial activity against Leishmania donovani MHOM/ET/67/L82 amastigotes; format: toxicity, cell-based; details: for selectivity ratio: read-out: Ratio IC50
Leishmania donovani = assay: Antileishmanial activity against Leishmania donovani MHOM/ET/67/L82 amastigotes assessed as growth inhibition incubated for 70 hrs by resazurin based inverted microscopic analysis; format: functional, organism-based
How it was run: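 Axenic L. donovani amastigotes (MHOM/ET/67/L82); racemates tested unless stated; miltefosine as positive control. Some values come from a separate run and were rescaled by that run's relative miltefosine IC50.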

L6 = assay: Cytotoxicity against rat L6 cells assessed as reduction in cell viability incubated for 70 hrs by resazurin staining based inverted microscopic analysis; details: L6, 70 h
How it was run: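 Rat L-6 skeletal myoblast line; racemates tested unless stated.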

[2] = Leishmania donovani, MHOM/ET/67/L82, 70 h

Compound: CC(C)OC(=O)/C=C/c1cc(O)c2c(c1)[C@@H](C(=O)OC(C)C)[C@H](c1ccc(O)c(O)c1)O2
- selectivity ratio [1]: 16.4
- IC50 (Leishmania donovani; [2]): 0.65 µM
- IC50 (L6): 10.6 µM

Compound: CC(C)OC(=O)/C=C/c1cc(O)c2c(c1)[C@H](C(=O)OC(C)C)[C@@H](c1ccc(O)c(O)c1)O2
- Ratio IC50 [1]: 19.3
- IC50 (Leishmania donovani): 0.53 µM

Compound: COC(=O)/C=C/c1cc(O)c2c(c1)[C@H](C(=O)OC)[C@@H](c1ccc(O)c(O)c1)O2 (racemic)
- selectivity ratio [1]: 0.03
- IC50 (Leishmania donovani; [2]): 12.6 µM
- IC50 (L6): 0.37 µM

Compound: COC(=O)/C=C/c1ccc2c(c1)[C@H](C(=O)OC)[C@@H](c1ccc(O)cc1)O2 (racemic)
- selectivity ratio [1]: 3
- IC50 (Leishmania donovani; [2]): 7.84 µM
- IC50 (L6): 23.2 µM

Compound: COc1cc([C@H]2Oc3c(OC)cc(/C=C/CO)cc3[C@@H]2CO)ccc1O (racemic)
- selectivity ratio [1]: 0.5
- IC50 (Leishmania donovani; [2]): 160 µM
- IC50 (L6): 74.2 µM

Compound: COC(=O)/C=C/c1cc(OC)c2c(c1)[C@H](C(=O)OC)[C@@H](c1ccc(O)c(OC)c1)O2 (racemic)
- selectivity ratio [1]: 0.2
- IC50 (Leishmania donovani; [2]): 10.6 µM
- IC50 (L6): 2.43 µM

Compound: CC(C)NC(=O)/C=C/c1cc(O)c2c(c1)[C@H](C(=O)NC(C)C)[C@@H](c1ccc(O)c(O)c1)O2 (racemic)
- selectivity ratio [1]: 0.7
- IC50 (Leishmania donovani; [2]): 82.3 µM
- IC50 (L6): 55.5 µM

Compound: OC[C@H]1c2ccccc2O[C@@H]1c1ccc(O)cc1 (racemic)
- selectivity ratio [1]: 1.4
- IC50 (Leishmania donovani; [2]): 158 µM
- IC50 (L6): 217 µM

Compound: COc1cc([C@H]2Oc3c(OC)cc(/C=C/C(=O)OC(C)C)cc3[C@@H]2C(=O)OC(C)C)ccc1O (racemic)
- selectivity ratio [1]: 2.6
- IC50 (Leishmania donovani; [2]): 3.95 µM
- IC50 (L6): 10.3 µM

Compound: CC(C)(C)OC(=O)/C=C/c1cc(F)c2c(c1)[C@H](C(=O)OC(C)(C)C)[C@@H](c1ccc(O)c(F)c1)O2 (racemic)
- selectivity ratio [1]: 4.7
- IC50 (Leishmania donovani; [2]): 1.97 µM
- IC50 (L6): 9.22 µM

Compound: CC(C)(C)CC(=O)/C=C/c1cc(O)c2c(c1)[C@H](C(=O)CC(C)(C)C)[C@@H](c1ccc(O)c(O)c1)O2 (racemic)
- selectivity ratio [1]: 0.7
- IC50 (Leishmania donovani; [2]): 3.42 µM
- IC50 (L6): 2.45 µM

Compound: CCCCOC(=O)/C=C/c1cc(OC)c2c(c1)[C@H](C(=O)OCCCC)[C@@H](c1ccc(O)c(OC)c1)O2 (racemic)
- selectivity ratio [1]: 2.6
- IC50 (Leishmania donovani; [2]): 3.11 µM
- IC50 (L6): 8.18 µM

Compound: COc1cc([C@H]2Oc3c(OC)cc(/C=C/C(=O)NC(C)C)cc3[C@@H]2C(=O)NC(C)C)ccc1O (racemic)
- selectivity ratio [1]: 1.4
- IC50 (Leishmania donovani; [2]): 53.6 µM
- IC50 (L6): 77.2 µM

Compound: CC(C)(C)OC(=O)/C=C/c1cc(O)c2c(c1)[C@H](C(=O)OC(C)(C)C)[C@@H](c1ccc(O)c(O)c1)O2 (racemic)
- selectivity ratio [1]: 5.5
- IC50 (Leishmania donovani; [2]): 1.66 µM
- IC50 (L6): 9.05 µM

Compound: COc1cc([C@H]2Oc3ccc(Br)cc3[C@@H]2C)ccc1O (racemic)
- selectivity ratio [1]: 0.5
- IC50 (Leishmania donovani; [2]): 24.8 µM
- IC50 (L6): 13.1 µM

Compound: COc1ccc([C@H]2Oc3ccc(C=O)cc3[C@@H]2C)cc1 (racemic)
- selectivity ratio [1]: 1.4
- IC50 (Leishmania donovani; [2]): 30.5 µM
- IC50 (L6): 43.8 µM

Compound: CCOC(=O)/C=C/c1ccc2c(c1)[C@H](C(=O)OCC)[C@@H](c1ccc(O)cc1)O2 (racemic)
- selectivity ratio [1]: 3.5
- IC50 (Leishmania donovani; [2]): 7.45 µM
- IC50 (L6): 26.3 µM

Compound: CC(=O)OC[C@H]1c2cc(Br)ccc2O[C@@H]1c1ccc(O)cc1 (racemic)
- selectivity ratio [1]: 4
- IC50 (Leishmania donovani; [2]): 13.7 µM
- IC50 (L6): 55.5 µM

Compound: CCOC(=O)/C=C/c1cc(O)c2c(c1)[C@H](C(=O)OCC)[C@@H](c1ccc(O)c(O)c1)O2 (racemic)
- selectivity ratio [1]: 2.6
- IC50 (Leishmania donovani; [2]): 3.87 µM
- IC50 (L6): 9.99 µM

Compound: COc1ccc([C@H]2Oc3ccccc3[C@@H]2COC(C)=O)cc1 (racemic)
- selectivity ratio [1]: 0.8
- IC50 (Leishmania donovani; [2]): 58.4 µM
- IC50 (L6): 43.9 µM

Compound: COc1cc([C@H]2Oc3c(OC)cc(/C=C/C(=O)NCCO)cc3[C@@H]2C(=O)NCCO)ccc1O (racemic)
- selectivity ratio [1]: 1
- IC50 (Leishmania donovani; [2]): 212 µM
- IC50 (L6): 212 µM

Compound: CC(C)CC(=O)/C=C/c1cc(O)c2c(c1)[C@H](C(=O)CC(C)C)[C@@H](c1ccc(O)c(O)c1)O2 (racemic)
- selectivity ratio [1]: 1.1
- IC50 (Leishmania donovani; [2]): 4.42 µM
- IC50 (L6): 5 µM

Compound: CC(C)OC(=O)/C=C/c1ccc2c(c1)[C@H](C(=O)OC(C)C)[C@@H](c1ccc(O)cc1)O2 (racemic)
- selectivity ratio [1]: 3.4
- IC50 (Leishmania donovani; [2]): 4.21 µM
- IC50 (L6): 14.3 µM

Compound: CC(C)(C)OC(=O)/C=C/c1ccc2c(c1)[C@H](C(=O)OC(C)(C)C)[C@@H](c1ccc(O)cc1)O2 (racemic)
- selectivity ratio [1]: 2.2
- IC50 (Leishmania donovani; [2]): 6.07 µM
- IC50 (L6): 13.3 µM

Compound: CCCCOC(=O)/C=C/c1cc(O)c2c(c1)[C@H](C(=O)OCCCC)[C@@H](c1ccc(O)c(O)c1)O2 (racemic)
- selectivity ratio [1]: 5.6
- IC50 (Leishmania donovani; [2]): 1.66 µM
- IC50 (L6): 9.34 µM

Compound: CCCNC(=O)/C=C/c1cc(OC)c2c(c1)[C@H](C(=O)NCCC)[C@@H](c1ccc(O)c(OC)c1)O2 (racemic)
- selectivity ratio [1]: 8.3
- IC50 (Leishmania donovani; [2]): 8.88 µM
- IC50 (L6): 73.8 µM

Compound: COc1cc([C@H]2Oc3ccccc3[C@@H]2C)ccc1O (racemic)
- selectivity ratio [1]: 1.4
- IC50 (Leishmania donovani; [2]): 59 µM
- IC50 (L6): 84.4 µM

Compound: COc1ccc([C@H]2Oc3ccccc3[C@@H]2CO)cc1OC (racemic)
- selectivity ratio [1]: 0.4
- IC50 (Leishmania donovani; [2]): 136 µM
- IC50 (L6): 53.7 µM

Compound: CCCCCCCCOC(=O)/C=C/c1cc(O)c2c(c1)[C@H](C(=O)OCCCCCCCC)[C@@H](c1ccc(O)c(O)c1)O2 (racemic)
- selectivity ratio [1]: 0.8
- IC50 (Leishmania donovani; [2]): 23.5 µM
- IC50 (L6): 19.1 µM

Compound: COc1ccc([C@H]2Oc3ccccc3[C@@H]2C)cc1 (racemic)
- selectivity ratio [1]: 1.6
- IC50 (Leishmania donovani; [2]): 99.9 µM
- IC50 (L6): 154 µM

Compound: OC[C@H]1c2cc(Br)ccc2O[C@@H]1c1ccc(O)cc1 (racemic)
- selectivity ratio [1]: 1.2
- IC50 (Leishmania donovani; [2]): 18.8 µM
- IC50 (L6): 22 µM

Compound: COc1cc([C@H]2Oc3c(OC)cc(/C=C/C(=O)O)cc3[C@@H]2C(=O)O)ccc1O (racemic)
- selectivity ratio [1]: 37.6
- IC50 (Leishmania donovani; [2]): 6.89 µM
- IC50 (L6): 259 µM

Compound: CCOC(=O)/C=C/c1cc(OC)c2c(c1)[C@H](C(=O)OCC)[C@@H](c1ccc(O)c(OC)c1)O2 (racemic)
- selectivity ratio [1]: 0.5
- IC50 (Leishmania donovani; [2]): 9.1 µM
- IC50 (L6): 4.42 µM

Compound: COc1cc([C@H]2Oc3ccc(Br)cc3[C@@H]2CO)ccc1O (racemic)
- selectivity ratio [1]: 1.1
- IC50 (Leishmania donovani; [2]): 30.5 µM
- IC50 (L6): 32.3 µM

Compound: COc1cc([C@H]2Oc3ccccc3[C@@H]2CO)ccc1O (racemic)
- selectivity ratio [1]: 0.3
- IC50 (Leishmania donovani; [2]): 185 µM
- IC50 (L6): 58 µM

Compound: COc1cc([C@H]2Oc3c(OC)cc(/C=C/C(=O)OC(C)(C)C)cc3[C@@H]2C(=O)OC(C)(C)C)ccc1O (racemic)
- selectivity ratio [1]: 5.4
- IC50 (Leishmania donovani; [2]): 2.1 µM
- IC50 (L6): 11.4 µM

Compound: CCCCOC(=O)/C=C/c1ccc2c(c1)[C@H](C(=O)OCCCC)[C@@H](c1ccc(O)cc1)O2 (racemic)
- selectivity ratio [1]: 1.3
- IC50 (Leishmania donovani; [2]): 10.8 µM
- IC50 (L6): 14.3 µM

Compound: COc1ccc([C@H]2Oc3ccc(Br)cc3[C@@H]2C)cc1 (racemic)
- selectivity ratio [1]: 1.9
- IC50 (Leishmania donovani; [2]): 31.8 µM
- IC50 (L6): 60.3 µM

Compound: COc1ccc([C@H]2Oc3ccc(Br)cc3[C@@H]2CO)cc1OC (racemic)
- selectivity ratio [1]: 0.6
- IC50 (Leishmania donovani; [2]): 33.8 µM
- IC50 (L6): 21.2 µM

Compound: OC[C@H]1c2ccccc2O[C@@H]1c1ccccc1Br (racemic)
- selectivity ratio [1]: 1.2
- IC50 (Leishmania donovani; [2]): 21.7 µM
- IC50 (L6): 25.4 µM

Compound: COc1ccc([C@H]2Oc3ccccc3[C@@H]2CO)cc1 (racemic)
- selectivity ratio [1]: 0.6
- IC50 (Leishmania donovani; [2]): 70.3 µM
- IC50 (L6): 43.6 µM

Compound: C=CCOC(=O)/C=C/c1cc(O)c2c(c1)[C@H](C(=O)OCC=C)[C@@H](c1ccc(O)c(O)c1)O2 (racemic)
- selectivity ratio [1]: 1
- IC50 (Leishmania donovani; [2]): 6.32 µM
- IC50 (L6): 6.41 µM

Compound: COc1cc([C@H]2Oc3c(OC)cc(/C=C/C(=O)CC(C)C)cc3[C@@H]2C(=O)CC(C)C)ccc1O (racemic)
- selectivity ratio [1]: 1.4
- IC50 (Leishmania donovani; [2]): 3.81 µM
- IC50 (L6): 5.29 µM

Compound: COc1ccc([C@H]2Oc3ccc(/C=C/C(C)=O)cc3[C@@H]2C)cc1 (racemic)
- selectivity ratio [1]: 0.5
- IC50 (Leishmania donovani; [2]): 17.4 µM
- IC50 (L6): 9.35 µM

Compound: CCCCCCCCCCCCCCCCOP(=O)([O-])OCC[N+](C)(C)C [MILTEFOSINE]
- IC50 (Leishmania donovani; [2]): 0.77 µM
